An excerpt weighted towards active compounds, which were near 1.3% of everything screened.
ASAP1 GAP inh = inhibitors of human ASAP1 ArfGAP activity, primary screen, biochemical, fluorescence polarization. Arf-GAP with SH3 domain, ANK repeat and PH domain-containing protein 1 (Homo sapiens), …. ASAP1-stimulated ARF1 GTP hydrolysis, GDP FP detection. inhibition, % at 16.5 µM. hit rate 0.19% among 360,000. AID 624377, 2012; in the data active means inhibition above about 25%;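 further: 0% = vehicle with enzyme and substrate and 100% = no enzyme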
TDP2 absorb = human TDP2 enzyme inhibitors, primary screen, biochemical, epi absorbance, recombinant enzyme. T5PNP hydrolysis, p-nitrophenol absorbance 415 nm. inhibition, % at 12.8 µM. hit rate 0.34% among 370,000;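 active means inhibition above the mean of all tested compounds plus 3 SD, set per campaign, cut at about 25% in these data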;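 further: 0% = DMSO with enzyme and 100% = buffer with substrate but no TDP2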
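Material: recombinant human TDP2; quantity: TDP2 enzyme at 120 nM final; medium: Tris-HCl pH 7.5 with MgCl2; compound: single concentration, 12.8 µM nominal, with 1% DMSO; incubation: 2 h enzyme incubation at 37 °C; signal: epi absorbance; measure: percent inhibition; benchmarks: high control without enzyme, low control DMSO plus TDP2; repeats: singlicate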
ARFGAP1 inh = inhibitors of rat ARFGAP1 GAP activity, primary screen, biochemical, fluorescence polarization, GDP tracer; Arfgap1-stimulated ARF1 GTP hydrolysis, GDP FP detection; inhibition, % at 16.5 µM; ADP-ribosylation factor GTPase-activating protein 1 (Rattus norvegicus), Q62848; hit rate 0.26% among 360,000; AID 651572, 2012;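 active means inhibition above a per-plate limit, mean inhibition of low control wells plus 3 SD, cut at about 25% in these data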;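 further: 0% = DMSO wells with enzyme and 100% = wells lacking Arfgap1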
Target sequence (Q62848 1-136 limits assumed): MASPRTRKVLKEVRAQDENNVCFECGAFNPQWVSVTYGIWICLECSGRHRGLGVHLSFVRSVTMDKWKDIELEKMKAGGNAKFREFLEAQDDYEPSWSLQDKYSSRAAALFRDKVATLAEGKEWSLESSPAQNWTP
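Replicates: Single well per compound | Assay system: Truncated rat Arfgap1 GAP domain | Control set: No-Arfgap1 wells (100%) versus DMSO full-reaction wells (0%) | Times: Enzyme reaction 120 min at 25 °C after 20 min preincubation | Reagent: Human ARF1(Δ1-17)-GTP substrate | Measured by: Tracer-displacement fluorescence polarization with EDTA stop, 620/688 nm | Measure: Percent inhibition of Arfgap1-stimulated GTP hydrolysis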
LEDGF integ inh = blockers of LEDGF/p75-dependent integrase strand transfer – biochemical, TR-FRET, high throughput, primary screen | TR-FRET IN-LEDGF/p75 DNA integration, Eu/Cy5 | hit rate 0.64% among 370,000 | HIV-1 integrase (with human LEDGF/p75) | inhibition, % at 3.7 µM | AID 743269, 2014;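 active means inhibition above the screen-wide mean plus 3 SD, cut at about 13% in these data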;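 further: signal is the Cy5 over europium emission ratio at 671 and 618 nm; 0% = plate median of compound wells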
CASP6 VEID inh = human caspase-6 inhibitors, primary screen, biochemical, VEID-R110 fluorescence, single point, set 2 | hit rate 0.53% among 350,000 | purified caspase-6, Z-VEID-R110 cleavage fluorescence | P55212 | AID 686996, 2013 | inhibition, % at 12.5 µM;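 active means mean inhibition across replicates at least about 35%, with every replicate also reaching that limit, limit read from the data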;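 further: 0% = median of neutral control wells and 100% = no fluorescence left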
Target sequence (P55212 24-179 limits assumed): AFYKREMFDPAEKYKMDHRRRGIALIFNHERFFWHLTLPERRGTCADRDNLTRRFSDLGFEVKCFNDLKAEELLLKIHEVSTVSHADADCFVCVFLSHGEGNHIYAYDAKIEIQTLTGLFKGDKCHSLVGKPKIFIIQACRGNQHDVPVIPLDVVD
Target sequence (P55212 194-293 limits assumed): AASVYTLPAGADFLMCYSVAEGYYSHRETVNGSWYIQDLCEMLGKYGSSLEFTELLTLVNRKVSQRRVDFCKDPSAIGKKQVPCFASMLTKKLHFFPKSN
ARFGAP1 inh conf = ARFGAP1 inhibitor hit confirmation, biochemical, fluorescence polarization, triplicate. shares compounds with ARFGAP1 inh. ARFGAP1-stimulated ARF1 GTP hydrolysis, GDP tracer FP. inhibition, % at 16.5 µM. hit rate 30% among 890;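 active means average inhibition over triplicates above the hit cutoff set in the earlier primary screen, cut at about 25% in these data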;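 further: 0% = Arfgap1 plus ARF1-GTP with DMSO and 100% = wells lacking Arfgap1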
An asterisk follows results filed as active; / = no result shown.

SMILES | ASAP1 GAP inh | TDP2 absorb | ARFGAP1 inh | LEDGF integ inh | CASP6 VEID inh | ARFGAP1 inh conf
COc1ccc(O)c(-c2cc(-c3ccccc3Cl)[nH]n2)c1 | 16.7 | -14.7 | 30.3* | -5.4 | 4.1 | 16.8
COc1ccc(-c2c(-c3ccc(OCC(=O)NN)cc3O)n[nH]c2C)cc1OC | -14.6 | -7.6 | 6.4 | 6.7 | -2.5 | /
Cc1ccc2nc(SCC(=O)N3CCCC3)nc(=O)n2c1 | 21.1 | 7.6 | 60.8* | 0.1 | 0.8 | 43.5*
CC(=O)Nc1ccc(SC(Sc2ccc(NC(C)=O)cc2)c2ccccc2)cc1 | 15.6 | -2.1 | 30.4* | -4.5 | 0.0 | 19.2
CCOc1cc(/C=C2/C(=O)N(c3ccccc3)N=C2C)ccc1OC(=O)c1cccs1 | / | / | / | / | 1.7 | /
C[C@@H]1CN([C@H](C)CO)C(=O)c2ccccc2-c2ccccc2CO[C@@H]1CN(C)Cc1cccnc1 | / | / | / | / | 0.2 | /
COc1ccc(NC(=O)CSc2nnc(-c3ccncc3)n2CC2CCCO2)c(OC)c1 (stereo unspecified) | -4.2 | -12.6 | 25.7* | -0.1 | / | -3.3
CCCc1nc(SCC(=O)N2c3ccccc3CC2C)c2c(C)c(C)sc2n1 (stereo unspecified) | 9.5 | 4.0 | -6.9 | -0.6 | / | /
O=C(c1ccco1)N1CCN(Cc2c(Cl)cccc2Cl)CC1 | -3.4 | -3.4 | 14.4 | 0.9 | -0.1 | /
CCc1c(C)[nH]c2ccc(OC)cc2c1=S | -20.1 | -1.2 | -0.7 | 0.1 | -4.8 | /
COc1ccc(CN(C)C[C@H]2OCCCC[C@H](C)Oc3ccc(NC(=O)CCCN(C)C)cc3C(=O)N([C@H](C)CO)C[C@@H]2C)cc1 | / | / | / | / | 2.2 | /
O=c1cc(-c2ccc(O)cc2)oc2c([C@@H]3O[C@H](CO)[C@@H](O)[C@H](O)[C@H]3O)c(O)c([C@@H]3O[C@H](CO)[C@@H](O)[C@H](O)[C@H]3O)c(O)c12 | 2.8 | 5.5 | 6.7 | -3.1 | 5.7 | /
Cc1cc(S(=O)(=O)Nc2cccnc2)c(C)s1 | -8.1 | -0.8 | 25.4* | -5.3 | / | 8.0
CN(C)/C=C1\C(=O)NN=C1c1ccccc1 | 13.3 | -7.3 | 8.1 | -2.9 | 4.5 | /
Cc1cc(O)cc(O)c1C(=O)Cc1ccccc1 | 6.0 | -13.4 | 13.7 | 0.1 | 9.3 | /
COc1ccc(CCNC(=O)C2CCN(S(=O)(=O)c3ccc4nc5c(c(C(=O)O)c4c3)CCCC5)CC2)cc1OC | -5.7 | 19.6 | -11.2 | 4.9 | 14.2 | /
COc1ccc(CN(C)C[C@@H]2Oc3ccc(NS(=O)(=O)c4ccc(OC)cc4)cc3CC(=O)N([C@@H](C)CO)C[C@H]2C)cc1 | / | / | / | / | 0.0 | /
Cc1ccc(S(=O)(=O)N/N=C/c2cc(Br)ccc2O)cc1 | 1.6 | -9.6 | 5.1 | -5.7 | -1.8 | /
Cc1nc2ccccc2cc1C(=O)N/N=C/c1cccc([N+](=O)[O-])c1 | 4.3 | 7.9 | 25.1* | 0.6 | / | 8.2
COC(=O)[C@]12C[C@H](CC(=O)NCc3cccs3)C(=O)N(CCc3ccc(OC)c(OC)c3)C1=C[C@H](COCc1ccccc1)O[C@@H]2C | / | -6.9 | / | 4.4 | / | /
COc1ccc(NC(=O)Nc2nnc(-c3ccco3)s2)cc1 | 6.0 | -10.4 | 34.9* | 2.6 | 2.2 | -3.5
O=C(/C=C/c1ccccc1)Nc1nc(-c2ccncc2)cs1 | 3.9 | -6.7 | 34.7* | -1.1 | 5.7 | 62.4*
COc1cc(OC)cc(-c2sc3ccc(OC)cc3c2-c2ccc(O)cc2)c1 | 13.4 | -5.7 | 25.6* | 1.6 | 0.3 | 12.1
COc1ccc(S(=O)(=O)NCC(c2cccs2)N2CCc3ccccc3C2)cc1 (stereo unspecified) | -18.1 | -7.4 | 3.4 | 1.1 | -0.6 | /
Cc1ccc(S(=O)(=O)N(C)C[C@@H]2Oc3cc(C#Cc4ccccc4)ccc3S(=O)(=O)N([C@H](C)CO)C[C@@H]2C)cc1 | / | / | / | / | 0.9 | /
SMILES | ASAP1 GAP inh | TDP2 absorb | ARFGAP1 inh | LEDGF integ inh | CASP6 VEID inh | ARFGAP1 inh conf
Cc1c(-c2nc(N)nc(Nc3ccc(F)cc3)n2)oc2ccccc12 | 22.0 | -2.2 | 33.4* | 2.6 | / | 1.7
O=C(Nc1cccc(-c2csc(Nc3cccc(C(F)(F)F)c3)n2)c1)c1ccccc1 | 7.6 | -11.1 | 24.8* | -2.7 | -0.3 | 18.2
CN(C)S(=O)(=O)Nc1ccc2c(c1)Cc1ccccc1-2 | -12.5 | -5.6 | 28.1* | -1.1 | 1.2 | -5.8
CC(C)CN(C(=O)CSc1nnc(-c2cccs2)n1C1CC1)C1CCS(=O)(=O)C1 (stereo unspecified) | 8.2 | -12.5 | 27.0* | 0.8 | -0.4 | -5.3
Cc1cccc2c(C(=O)O)cc(-c3cccnc3)nc12 | -0.8 | -7.4 | -4.4 | -2.5 | -6.0 | /
Cc1cc(=O)oc2cc(OCc3ccc(C(=O)OCC(=O)Nc4ccccc4OC(F)F)cc3)ccc12 | 14.7 | 11.2 | 41.9* | -1.8 | -0.8 | 50.0*
NCCCC[C@H](NC(=O)C1CCNCC1)c1nnc([C@@H](N)Cc2ccc(O)cc2)o1 | 2.0 | 0.4 | -3.3 | -1.7 | -159.5 | /
Cc1ccc2[nH]cc(S(=O)(=O)c3ccc(C(C)C)cc3)c(=O)c2c1 | 3.2 | 3.3 | 4.5 | -3.5 | 2.1 | /
COc1cc(N)c(C(=O)c2nccc3cc(OC)c(OC)cc23)cc1OC | 8.4 | 5.1 | -16.6 | -0.5 | 11.2 | /
COc1ccccc1C(=O)NCCC(=O)Nc1ccc(S(=O)(=O)N2CCCC(C)C2)cc1 (stereo unspecified) | -0.7 | 9.2 | 28.3* | 5.2 | 3.3 | 3.5
O=C(Nc1cccc(Cl)c1)Nc1sccc1-c1nc2ccccc2s1 | 4.5 | 9.2 | 27.3* | -1.5 | 6.9 | 12.3
COc1cc(Cl)cc(/C=N\NC(=O)c2ccc3c(c2)OCO3)c1O | 5.5 | 4.5 | 34.0* | -8.9 | 2.3 | 42.9*
COc1ccc2nc(NC(=O)c3cc(C)oc3C)sc2c1 | -0.7 | -1.6 | 5.7 | 1.2 | / | /
CCCCn1c(N)c(N(CCOC)C(=O)c2c(C)noc2C)c(=O)[nH]c1=O | 7.2 | 1.7 | 25.1* | 0.0 | 0.4 | -0.9
COc1ccc(OC)c(-c2nnc3n2N=C(c2ccc(OC)c(OC4CCOC4)c2)CS3)c1 (stereo unspecified) | -0.8 | -5.4 | 25.8* | -0.4 | 1.7 | -2.0
COc1cc(C#Cc2c(-c3cncn3C)n(C)c3ccc(-c4ccc5cc[nH]c5c4)cc23)cc(OC)c1 | 20.8 | 15.5 | 31.8* | 0.1 | 1.7 | 21.2
CC(C)CC#Cc1cnc2c(c1)C(=O)N([C@H](C)CO)C[C@@H](C)[C@H](CN(C)C(=O)CCN1CCCCC1)O2 | / | / | / | / | 0.4 | /

Screens deposited in PubChem by several laboratories.
